Measured values as given in ChEMBL document CHEMBL4842360, “Discovery of a Bicyclic Peptidyl Pan-Ras Inhibitor” (J Med Chem, 2021).
Numbered stars: 1 amine (or outer) side, 2 acyl side, 3 side chain; on linkers, the order of the positions; unused ones are H or OH. Bridge positions count the residues as written; N and C are the ends. Square brackets hold non-standard residues; d marks the D form. Peptide text beside a SMILES is read from it. Trimesoyl = O=C(c1cc(C(=O)[*:2])cc(C(=O)[*:3])c1)[*:1]; Phe(4-F) = N[C@@H](Cc1ccc(F)cc1)C(=O)O; 2Nal = N[C@@H](Cc1ccc2ccccc2c1)C(=O)O; d2Nal = N[C@H](Cc1ccc2ccccc2c1)C(=O)O; X1 = CCCCCCC[C@H](N[*:1])C(=O)[*:2]; Phg = N[C@H](C(=O)O)c1ccccc1; dNle = CCCC[C@@H](N)C(=O)O; Nle = CCCC[C@H](N)C(=O)O; Orn = NCCC[C@H](N)C(=O)O; Dap = NC[C@H](N)C(=O)O; X2 = C(C[*:1])C[*:2]; βAla = NCCC(=O)O

Legend:
NCI-H1299 [1] = experiment: Induction of apoptosis in human NCI-H1299 cells by MTT assay; assay type: functional, cell-based
NCI-H358 [2] = experiment: Antiproliferative activity against human NCI-H358 cells incubated for 96 hrs by MTT assay; assay type: functional, cell-based; conditions: Homo sapiens, NCI-H358, 96 h; read-out: EC50
Method in brief: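 H358 cells at 5,000/well, grown overnight, treated with serially diluted peptide (0–40 μM) in 10% FBS medium for 96 h at 37 °C. MTT added for 4 h, formazan solubilized overnight in SDS-HCl, absorbance read at 570 nm.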

[3] = Drug localization in cytosol of human HeLa cells assessed as mean fluorescence intensity at 5 uM incubated for 2 hrs by flow cytometry relative to relative to extracellular concentration; assay type: ADME, subcellular
GTPase KRas [4] = biological target: T1, GTPase KRas (Homo sapiens, UniProt P01116, G12V); experiment: biochemical
NCI-H358 [5] = experiment: Antiproliferative activity against human NCI-H358 cells incubated for 96 hrs by Celltiter-Glo assay; assay type: functional, cell-based; conditions: Homo sapiens, NCI-H358, 96 h; read-out: EC50
GTPase KRas [6] = biological target: GTPase KRas (Homo sapiens, UniProt P01116, G12D); experiment: Binding affinity to recombinant human KRAS G12D mutant incubated for 0.5 hrs by ELISA
PANC-1 = experiment: Antitumor activity against human PANC-1 cells xenografted in BALB/c mouse assessed as inhibition of cell growth at 40 mg/kg, iv administered once every 2 days for 4 weeks; assay type: functional; conditions: PANC-1, iv, 672 h, read-out: GI
GTPase KRas [7] = biological target: T1, GTPase KRas; experiment: Inhibition of GPPNP bound KRAS G12V mutant (unknown origin) assessed as reduction in KRAS/GST-fused Raf RBD interaction incubated for 2 hrs by HTRF assay
NCI-H1299 [8] = experiment: Induction of apoptosis in human NCI-H1299 cells incubated for 24 hrs by MTT assay; assay type: functional, cell-based; conditions: NCI-H1299, 24 h

T1 sequence (P01116 whole entry G12V): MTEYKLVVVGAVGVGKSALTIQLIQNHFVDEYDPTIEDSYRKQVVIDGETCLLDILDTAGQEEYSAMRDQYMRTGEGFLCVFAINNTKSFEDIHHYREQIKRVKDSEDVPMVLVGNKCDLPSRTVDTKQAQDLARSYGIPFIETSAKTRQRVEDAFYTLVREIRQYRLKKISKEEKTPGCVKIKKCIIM
Sequence of GTPase KRas (Homo sapiens, UniProt P01116, G12D) (P01116 whole entry G12D): as the sequence (P01116 whole entry G12V) above, with V12D counted along it

CCCC[C@H]1NC(=O)[C@H](Cc2ccc(F)cc2)NC(=O)[C@H](CCCNC(=N)N)NC(=O)[C@@H](Cc2ccc3ccccc3c2)NC(=O)[C@H](CCCNC(=N)N)NC(=O)[C@H](CCCNC(=N)N)NC(=O)[C@H](CCCNC(=N)N)NC(=O)[C@@H](C)NC(=O)[C@H]([C@@H](C)O)NC(=O)[C@H](Cc2c[nH]c3ccccc23)NC(=O)[C@H](CCC(N)=O)NC1=O (cyclo(WT[dA]RRR[d2Nal]R[Phe(4-F)][dNle]Q))
EC50 (NCI-H1299 [1]): 3 µM

C[C@@H]1NC(=O)[C@@H](Cc2ccccc2)NC(=O)[C@@H]2CCCCNC(=O)c3cc(cc(c3)C(=O)N[C@H](Cc3ccc4ccccc4c3)C(=O)N[C@@H](CO)C(=O)N[C@@H](CCC(N)=O)C(=O)N[C@H](Cc3ccc4ccccc4c3)C(=O)N[C@@H](c3ccccc3)C(=O)N2)C(=O)NC[C@@H](C(=O)NCCC(=O)NCCC(=O)NC(CCCCN)C(N)=O)NC(=O)[C@H](CCCNC(=N)N)NC(=O)[C@@H](CCCNC(=N)N)NC1=O (some centres not stated)
EC50 (NCI-H358 [2]): 29 µM | Drug uptake [3]: Active | Kd (GTPase KRas [4]): 0.14 µM | EC50 (NCI-H358 [5]): 22 µM

CCCCCCC[C@@H]1NC(=O)[C@@H]2CSCCCSC[C@H](NC(=O)[C@H](Cc3c[nH]c4ccccc34)NC(=O)[C@@H]3CCCN3C(=O)[C@H](CC(=O)O)NC(=O)[C@H](Cc3ccc(F)cc3)NC(=O)[C@H](CO)NC1=O)C(=O)NCCC(=O)N1CCC[C@H]1C(=O)N[C@@H](CCCC)C(=O)N2 (cyclo(C[X1]S[Phe(4-F)]DPWC[βAla]P[Nle]); linker 1-8 via X2)
Kd (GTPase KRas [6]): 0.022 µM | inhibition in vivo at 40 mg/kg (PANC-1): 65%

CC[C@@H](C)[C@@H]1NC(=O)[C@H](Cc2cn(CCc3c(C)[nH]c4cc(Cl)cc(Cl)c34)nn2)NC(=O)[C@@H](CC(N)=O)NC(=O)[C@H](CCCNC(=N)N)NC(=O)[C@H](Cc2ccccc2)NC(=O)[C@@H](CC(C)C)NC(=O)[C@@H](C)NC(=O)c2cc3cc(c2)C(=O)NC[C@@H](C(N)=O)NC(=O)[C@H](CCCNC(=N)N)NC(=O)[C@H](CCCNC(=N)N)NC(=O)[C@H](CCCNC(=N)N)NC(=O)[C@H](CCCNC(=N)N)NC(=O)[C@H](Cc2ccc4ccccc4c2)NC(=O)[C@H](Cc2ccccc2)NC(=O)C(CCCCNC3=O)NC(=O)[C@H](CC(=O)O)NC1=O (some centres not stated)
IC50 (GTPase KRas [7]): 3.4 µM | EC50 (NCI-H1299 [8]): 8 µM

N=C(N)NCCC[C@@H]1NC(=O)[C@H](Cc2ccc3ccccc3c2)NC(=O)[C@@H](Cc2ccccc2)NC(=O)[C@H](Cc2ccccc2)NC(=O)[C@H](CCC(N)=O)NC(=O)[C@@H](CCCNC(=N)N)NC(=O)[C@H](CCCNC(=N)N)NC(=O)[C@@H](CCCNC(=N)N)NC1=O (cyclo([2Nal]R[dR]R[dR]QF[dF]))
Drug uptake [3]: 120%

C[C@H](NC(=O)[C@@H]1CNC(=O)c2cc3cc(c2)C(=O)N[C@H](Cc2ccc4ccccc4c2)C(=O)N[C@@H](CO)C(=O)N[C@@H](CCC(N)=O)C(=O)N[C@H](Cc2ccc4ccccc4c2)C(=O)N[C@@H](c2ccccc2)C(=O)N[C@@H](CCCCNC3=O)C(=O)N[C@H](Cc2ccccc2)C(=O)N[C@@H](C)C(=O)N[C@H](CCCNC(=N)N)C(=O)N[C@@H](CCCNC(=N)N)C(=O)N1)C(=O)N[C@H](CCCNC(=N)N)C(=O)N[C@H](Cc1ccccc1)C(=O)N[C@@H](Cc1ccc(F)cc1)C(N)=O
EC50 (NCI-H358 [2]): 19 µM

C[C@@H]1NC(=O)[C@@H](Cc2ccccc2)NC(=O)[C@@H]2CCCCNC(=O)c3cc(cc(c3)C(=O)N[C@H](Cc3ccc4ccccc4c3)C(=O)N[C@@H](CO)C(=O)N[C@@H](CCC(N)=O)C(=O)N[C@H](Cc3ccc4ccccc4c3)C(=O)N[C@@H](c3ccccc3)C(=O)N2)C(=O)NC[C@@H](C(=O)N[C@@H](CCCN)C(=O)N[C@H](CCCNC(=N)N)C(=O)N[C@@H](Cc2ccc(F)cc2)C(=O)N[C@H](C)C(=O)N[C@@H](CCCCN)C(N)=O)NC(=O)[C@H](CCCNC(=N)N)NC(=O)[C@@H](CCCNC(=N)N)NC1=O ([d2Nal]SQ[d2Nal][Phg]K[dF]A[dR]R[Dap][Orn][dR][Phe(4-F)][dA]K-NH2; linker N-6-11 via Trimesoyl)
Drug uptake [3]: Active
